From ChEMBL document CHEMBL1124800, “9,11-epoxy-9-homoprosta-5-enoic acid analogues as thromboxane A2 receptor antagonists” (J Med Chem, 1990)

Experiments:
[1] = organism: Homo sapiens; assay: In vitro inhibition of aggregation of human platelet rich plasma induced by arachidonic acid; assay type: functional; settings: read-out: I50
[2] = organism: Homo sapiens; assay: In vitro inhibition of aggregation of human platelet rich plasma induced by adenosine diphosphate; assay type: functional; settings: read-out: I50
[3] = organism: Rattus norvegicus; assay: Maximal contraction of rat stomach induced by serotonin; assay type: functional
How it was run: (§1)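 Rat stomach strip; test compound concentration giving 50% of the maximal contraction produced by 3.0 × 10⁻⁷ M serotonin (A50). Where reported as a percentage, value is the maximum contraction seen at the stated test concentration. n = 8.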

[4] = organism: Rattus norvegicus; assay: Maximal contraction of rat stomach induced by serotonin at 30 uM concentration; assay type: functional; how it was run: as §1
[5] = organism: Rattus norvegicus; assay: Concentration required to elicit 50% of the maximal contraction of rat stomach induced by serotonin; assay type: functional; how it was run: as §1
[6] = molecular target: T1, Thromboxane A2 receptor (Rattus norvegicus, UniProt P34978); assay: Antagonistic activity against Thromboxane A2 receptor in rat aorta in the presence of 11,9-epoxymethano-PGH2; assay type: functional, tissue-based
T1 sequence (P34978 whole entry): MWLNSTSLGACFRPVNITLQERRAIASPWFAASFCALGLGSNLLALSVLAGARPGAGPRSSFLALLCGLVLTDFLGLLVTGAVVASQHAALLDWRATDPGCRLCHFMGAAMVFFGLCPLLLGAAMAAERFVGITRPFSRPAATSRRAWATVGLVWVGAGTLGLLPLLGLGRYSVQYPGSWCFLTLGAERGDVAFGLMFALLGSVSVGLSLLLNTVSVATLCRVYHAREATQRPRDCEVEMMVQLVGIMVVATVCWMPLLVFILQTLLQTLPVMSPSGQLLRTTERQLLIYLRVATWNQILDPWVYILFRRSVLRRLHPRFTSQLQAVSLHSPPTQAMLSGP

[7] = organism: Cavia porcellus; assay: Competitive antagonism of 11,9-epoxymethano-PGH2-induced contraction in guinea pig trachea; assay type: functional
[8] = molecular target: Thromboxane A2 receptor (Cavia porcellus); assay: Antagonistic activity against Thromboxane A2 receptor in guinea pig trachea in the presence of 9,11-azo-PGH2; settings: read-out: I50
[9] = molecular target: Thromboxane A2 receptor (Cavia porcellus); assay: Antagonistic activity against Thromboxane A2 receptor in guinea pig trachea in the presence of 11,9-epoxymethano-PGH2; settings: read-out: pA2 (converted)
[10] = organism: Rattus norvegicus; assay: Competitive antagonism of 11,9-epoxymethano-PGH2-induced contraction in rat aorta; assay type: functional
[11] = organism: Rattus norvegicus; assay: Maximal contraction of rat stomach induced by serotonin at 0.1 uM concentration; assay type: functional

C[C@H](c1ccccc1)[C@H](O)/C=C/C1C2CCC(O2)[C@H]1C/C=C\CCCC(=O)O (some centres undefined)
IC50 [1]: 3.1 µM | IC50 [2]: > 1000 µM | Contraction [3]: 0%

C[C@H](c1ccccc1)[C@H](O)/C=C/C1C2CCC(O2)[C@@H]1C/C=C\CCCC(=O)O (some centres undefined)
IC50 [1]: 730 µM | IC50 [2]: > 100 µM

C[C@@H](c1ccccc1)[C@H](O)/C=C/[C@@H]1C2CCC(O2)[C@@H]1C/C=C\CCCc1nnn[nH]1 (some centres undefined)
IC50 [1]: 3.2 µM

O=C(O)CCC/C=C\CC1C2CCC(O2)C1/C=C/[C@@H](O)C1CCCCC1 (some centres undefined)
Contraction [4]: 9% | IC50 [1]: 0.4 µM | IC50 [2]: 0.9 µM

C[C@@H](c1ccc(O)c(I)c1)[C@H](O)/C=C/C1C2CCC(O2)C1C/C=C\CCCC(=O)O (some centres undefined)
IC50 [1]: 0.93 µM | IC50 [2]: > 1000 µM

O=C(O)CCC/C=C\CC1C2CCC(O2)C1/C=C/[C@@H](O)COc1ccccc1 (some centres undefined)
A50 [5]: 6 µM

C[C@@H](c1ccccc1)[C@H](O)/C=C/C1C2CCC(O2)C1C/C=C\CCCC(=O)O (some centres undefined)
Kb [6]: 0.00794 µM | Kb [7]: 0.0121 µM | IC50 [8]: 1.98 µM | Kb [9]: 0.01 µM | IC50 [1]: 0.65 µM | IC50 [2]: > 1000 µM | Kb [10]: 0.0135 µM | Contraction [3]: 0%

C[C@@H](c1ccccc1)[C@H](O)/C=C/[C@@H]1C2CCC(O2)[C@@H]1CC/C=C/CCC(=O)O (some centres undefined)
IC50 [1]: 25 µM

CCCCC(C)(C)[C@H](O)/C=C/C1C2CCC(O2)C1C/C=C\CCCC(=O)O (some centres undefined)
IC50 [1]: 1.1 µM | IC50 [2]: > 1000 µM

O=C(O)CCC/C=C\CC1C2CCC(O2)C1/C=C/[C@@H](O)CCc1ccccc1 (some centres undefined)
IC50 [1]: 1.2 µM | IC50 [2]: > 1000 µM | A50 [5]: 3.7 µM

C[C@@H](c1ccc(O)cc1)[C@H](O)/C=C/C1C2CCC(O2)C1C/C=C\CCCC(=O)O (some centres undefined)
IC50 [1]: 0.24 µM | Contraction [11]: 21% | IC50 [2]: 950 µM

CC(CC/C=C\C[C@H]1C2CCC(O2)[C@H]1/C=C/[C@@H](O)[C@@H](C)c1ccccc1)C(=O)O (some centres undefined)
IC50 [1]: 25 µM

CCCCC[C@H](O)/C=C/C1C2CCC(O2)C1C/C=C\CCCC(=O)O (some centres undefined)
IC50 [1]: 1.7 µM | IC50 [2]: 300 µM | A50 [5]: 0.4 µM

O=C(O)CCC/C=C\C[C@H]1C2CCC(O2)[C@H]1CNNC(=O)Nc1ccccc1 (some centres undefined)
Kb [7]: 0.0013 µM | Kb [10]: 0.00066 µM

C[C@@H](c1ccccc1)[C@H](O)/C=C/[C@@H]1C2CCC(O2)[C@@H]1C/C=C\COCC(=O)O (some centres undefined)
IC50 [1]: 3.4 µM

CC(C/C=C\C[C@H]1C2CCC(O2)[C@H]1/C=C/[C@@H](O)[C@@H](C)c1ccccc1)CC(=O)O (some centres undefined)
IC50 [1]: 12 µM

C[C@@H](c1ccccc1)[C@H](O)/C=C/[C@@H]1C2CCC(O2)[C@@H]1C/C=C\C/C=C/C(=O)O (some centres undefined)
IC50 [1]: 3.8 µM

C[C@@H](c1ccccc1)[C@H](O)/C=C/[C@@H]1C2CCC(O2)[C@@H]1C/C=C\CCC(C)(C)C(=O)O (some centres undefined)
IC50 [1]: 260 µM
